Measurements reported in the EternaBench riboswitch data.

System: MS2 coat protein
Assay: apparent Kd, MS2 coat protein; higher = weaker binding; RNA-MaP array; FMN 200 µM where present
Method in brief: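 The titrant was SNAP-549-labelled MS2 coat protein, run from 0.7 or 1.5 nM in doubling steps to 3 µM. It was applied to designs transcribed by stalled E. coli RNA polymerase on Illumina sequencing-chip clusters, without ligand first and then with constant ligand, in 100 mM Tris-HCl pH 7.5, 80 mM KCl, 4 mM MgCl2, BSA, DTT, yeast tRNA and Tween-20. The apparent Kd is the median of filtered per-cluster binding-curve fits, with green signal normalised to red-channel RNA signal and control-cluster median Fmax.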

[1] = designed as: ON switch for flavin mononucleotide, no ligand
[2] = ligand present: flavin mononucleotide, designed as: ON switch for flavin mononucleotide
[3] = designed as: OFF switch for flavin mononucleotide, no ligand
[4] = ligand present: flavin mononucleotide, designed as: OFF switch for flavin mononucleotide

Sequence | apparent Kd [1] | apparent Kd [2] | apparent Kd [3] | apparent Kd [4]
GGGUACAUCGGAGGAUAUCAUGUAAAUACAUGAGGAUCACCCAUGUCGAUUGAGACAUCGGAGAUUGAGAAGGCCGAUGUACCG | 0.0745 µM | 0.534 µM |  | 
UCAUUUCAGUAAGGAUAUUAAAACAUGACGAUACAUGAGGAUCACCCAUGUUAAGAAGGUACUAAUACAUAUAAUGCAAUGUUC |  |  | 0.016 µM | 0.015 µM
AAAAACAGAGGAUAUACAAAAUGAUGACGAAAGUCAUCAAAACAUGAGGAUCACCCAUGUAGAAGGCUGAAAAA |  |  | 0.0259 µM | 0.0229 µM
UAAAUGUGAGGAUAUCAGGUGUGCUAGAGAACUGGUACAUCUGAGAAGGCACAUGAGGAUCACCCAUGUUCUUC |  |  | 0.039 µM | 0.207 µM
GUUUUAUAGAUCCAUUUUAACAACAUGAGGAUCACCCAUGUGCAGGAUAUCGUUUGUUUUAUAUUCGAGAAGGGCAAAUUCAUU |  |  | 0.0443 µM | 0.102 µM
GCUCUAUGCUAGAAGGCGUGAAACAUGAGGAUCACCCAUGUCAGAGAUAUGAGGAUAUAGCAUAGAGCAAAAGACGGAAACGUC | 0.0134 µM | 0.00541 µM |  | 
CGAUGAGGAGUGAGGAUAUCGUGUUCGAAAGAACGUGAGAAGGCACAUGAGGAUCACCCAUGUGAAACUUGUCG |  |  | 0.0171 µM | 0.0239 µM
GCCUCACAUGAGGAUCACCCAUGUCAGGAUAUAGGAGACGGCAGAAAUUCUGCCGUCGCUAGAAGGGACUGGCA |  |  | 0.0442 µM | 0.0869 µM
UGAGCAAGAGGAUAUACAAGGCGACCGUGAGGUCGAGGUUUACAUGAGGAUCACCCAUGUAGAAGGCUUGUUCU |  |  | 0.0172 µM | 0.0389 µM
GAUUUCUCAUGAGGAUAUGCUCGCAUUUCAAGAGCAGAAGGUAUGUCAUUAGACAUGAGGAUCACCCAUGUAGUUAAGAUUGAA | 0.072 µM | 0.0447 µM |  | 
AACAGGGAUUCAGGAUAUAUUAGCCGAGGCCGCGUAGAAGGGAAAUCCUGACAUGAGGAUCACCCAUGUCGACCCGCCUUCCAC | 0.0231 µM | 0.0229 µM |  | 
UCGGCGCGAGGAUAUGCGGCUUGUGCUUCGGGCCCUCGCGUACAUGAGGAUCACCCAUGUAGAAGGCGCGCCGC |  |  | 0.12 µM | 0.0917 µM
GGGCCCGGAGGAUAUACAAUGGGCUCGGGAAACUGGGUCUUACAUGAGGAUCACCCAUGUAGAAGGCCGGGCCC |  |  | 0.0189 µM | 0.0234 µM
UUGGACGUCCUAGGAUAUGUAGGAUAUUCCUACAUGAGGAUCACCCAUGUUGACAUGGAAGAAGGACAGAAGGACGAUGUCCAU | 0.551 µM | 0.0713 µM |  | 
ACAUGGAAGUAGAAGGGUAAUACUUUAGAAUGUACCAUUAGAUGAUGUUAUACAGGAUAUGCUAACAUGAGGAUCACCCAUGUG |  |  | 0.0256 µM | 0.0198 µM
CAAUUCCGAGGAUAUACAUGAGGAUCACCCAUGUCGGGCCUCAGCGUUUAGCGCUUAAGUAGAAGGUGGGUUUC |  |  | 0.0407 µM | 0.0545 µM
AGUUGUAAUACAGGAUAUAUAUUAUUUUUAUUUAUAGAAGGGUAAUCACAUGAGGAUCACCCAUGUAUAUACGAGGAAGAAGAG | 0.291 µM | 0.329 µM |  | 
GGUGGACAUGAGGAUCACCCAUGUGAGGAUAUCGGCUGGUACGUGUUGGCUGGCUUCUCGAGAAGGCACAUAGU |  |  | 0.0647 µM | 0.0754 µM
CUAUGCGGAAUAGGAUAUUCGCUCAUGAGGAUAGAAGAAGGGUUACAUGAGGAUCACCCAUGUAUGCACAUGAGGAUCCCUUAG |  |  | 0.134 µM | 0.15 µM
CACAAGAAAGUCGAAGGUUGAAGUAGAAGGACUACAACAUGACAUGAGGAUCACCCAUGUGCUAAGUAGGAUAUGCUUUAAUCG |  |  | 0.00563 µM | 0.00547 µM
AGAUGGUCAGGAUAUGCGUGAAGAAUAAAACAAAUAACAACGCAGAAGGGACAUGAGGAUCACCCAUGUCAUCA |  |  | 0.0219 µM | 0.0173 µM
UAGGCGAACAUGAGGAUCACCCAUGUACGCGGUAUAUGAGCGAGAAGGGUAUGAUGUGUGGUCCUACAGGAUAUCGCUAAUAAA | 0.0262 µM | 0.00652 µM |  | 
UUAUUUUUACAGAAGGUUUAAUACUAUGUAUGAGAAGGAUAUGUAACAUGAGGAUCACCCAUGUUUUAUUUAUAUGAGGUUCGU |  |  | 0.0138 µM | 0.0125 µM
GUCAGCUCGUGAGGAUAUACAACACUGCUUCGGCAGUGUAUUAAGAGCACAUGAGGAUCACCCAUGUAGAAGGCACGAGCUGAU |  |  | 0.00558 µM | 0.00761 µM
GGAUCCUUCACAGGAUAUGCUGGACUUUGUCCAGCAGAAGGGUGAACAUGAGGAUCACCCAUGUAUUGGAUCCAUAUAUUUAAU | 0.897 µM | 0.0561 µM |  | 
AUAUAGUCAGGAUAUCGAAGUGUGUGUUGGUUUGUAAUUUACGAGAAGGGACAUGAGGAUCACCCAUGUAGGAA |  |  | 0.0401 µM | 0.0349 µM
AAAAAACAUGAGGAUCACCCAUGUGAGGAUAUCACUAGUCAGUCCUCGGAGUGAGUACUGAGAAGGCACAUAAA |  |  | 0.0681 µM | 0.0449 µM
AAACAUGUCCGAGGAUAUCUGGAAACAUUUUCAAGAGAAGGCGGACAUGAGGAUCACCCAUGUCUCUCCUCAUCAAGUACAAAU |  |  | 0.00733 µM | 0.0463 µM

Sequence | apparent Kd [1] | apparent Kd [2] | apparent Kd [3] | apparent Kd [4]
UAUAUGUCAGGAUAUUAGUUGAGUUAGAAUUUAUCCUCUGCUGAGAAGGGACAUGAGGAUCACCCAUGUUCCUC |  |  | 0.0151 µM | 0.0315 µM
GGAUGUCAAAGACAUCCAUAACGAACAUGAGGAUCACCCAUGUAGGAUAUGCUACUCAAAGAGUAGCAGAAGGACAUGUGCCUU |  |  | 0.0336 µM | 0.269 µM
AAAUUUAACGAAGGAUAUGGAUACAUGAGGAUCACCCAUGUAUAUUUUGUGAUCUUGUUUAAGAUCCAGAAGGUCGUAUACAUA |  |  | 0.024 µM | 0.0561 µM
CACGUCAGGAAACGGAGCGGCCAACAUGAGGAUCACCCAUGUGAGGAUAUGCCUACUAAAAGUAGGCAGAAGGCACAAUUGGCA |  |  | 0.0367 µM | 0.0949 µM
GGGCCGGUGGAGAAGGAGCUUGCGAAACGCAUGCUAGGAUAUCCACAUGAGGAUCACCCAUGUGGGAAUAUCUGAUUUUCGCAG |  |  | 0.00436 µM | 0.00484 µM
UGGUACUAGGGAGGAUAUGGGAAGAUACAUGAGGAUCACCCAUGUUUAAGAAUGCCGAGAGGCAACUAGAAGGCGCUAGUACCU | 0.71 µM | 0.0909 µM |  | 
ACCGUGUCAGGAUAUCCUGCUGUGCGGAAUCUGUAUUCACGGGAGAAGGGACAUGAGGAUCACCCAUGUUUGAG |  |  | 0.0196 µM | 0.0186 µM
UAUAUAUAGUAAGGAUAUGUAAUUAAUUUAUAAACAGAAGGUACUGACAUGAGGAUCACCCAUGUUUUAGUGUGGGCAUGUAGA |  |  | 0.0953 µM | 0.155 µM
GGUGUCGCAUGAGGAUAUGGUCAGCUUUGCUGACCAGAAGGCAUGUCAAUAGACAUGAGGAUCACCCAUGUAGUUAAGACACCA | 0.739 µM | 0.0482 µM |  | 
CAAUCACCCUCAUGUACCUGAGGACAUGAGGAUCACCCAUGUAAGGAUAUAGCCAUUAAAUCUAACUAGAAGGUAUAAAUAACC |  |  | 1.01 µM | 0.523 µM
ACUGUUUGAUUCCUCUUAUACAUGAGGAUCACCCAUGUUAUCGAGGAUAUGCAUUAGAGUGUUUGGCAGAAGGCGAUGUAAUUG |  |  | 0.0069 µM | 0.0234 µM
AUAAGUCGAGGAUAUACGGGAUGCUAGCGAAAGCUAGCAUAACAUGAGGAUCACCCAUGUAGAAGGCGACAAUA |  |  | 0.0562 µM | 0.104 µM
AAAAAACAUGAGGAUCACCCAUGUCCUCGGACAUGAGGAUAUGUACAGACUUCGGUCUGUACAGAAGGCAUGUCUU | 0.302 µM | 0.308 µM |  | 
AGCUAGUCAGGAUAUACGUAAAUGUCGAAAGACGUAUUGGGACAUGAGGAUCACCCAUGUAGAAGGGACUAGCA |  |  | 0.0272 µM | 0.108 µM
CAAGAUGUCUGGUAAUUGCGUACACAGGAUAUGGAUUGUUACAUGAGGAUCACCCAUGUUUCCUUUCAGAAGGGUGUAUCAUGU | 0.208 µM | 0.0205 µM |  | 
CGCAAGUCAGGAUAUUCGACUGGUAAAUCAGUGGAUCAGUAGGAGAAGGGACAUGAGGAUCACCCAUGUUUGUA |  |  | 0.0278 µM | 0.03 µM
UCAUAUAUACAAGGAUAUCAAUUAUUUACACAUCCUACAUGAGGAUCACCCAUGUUUUAAUAUUUUGAGAAGGUGUAAUGUCGG | 0.024 µM | 0.0307 µM |  | 
GAGCGAAAGCUCAAUGUCGAUAGCAGAAGGACAUGAAUAACAUGAAUAACAUGAGGAUCACCCAUGUAGGAUAUGCUAUCGACU |  |  | 0.0111 µM | 0.108 µM
GAUUGACAUGAGGAUCACCCAUGUGAGGAUAUCGGCCGGACCUUGUUAGCUUCCACCGCGAGAAGGCACAUCGG |  |  | 0.0197 µM | 0.0213 µM
CUCUUGUAAGGAUAUGACUACAUAAAAAAAAAAAAAUGUAGUCAGAAGGUACAUGAGGAUCACCCAUGUACAAA |  |  | 0.0227 µM | 0.0256 µM
CAAGGCGUUGACCGACUCCAGACAUGAGGAUCACCCAUGUAGAAGGAUAUGUACCGCACCCUUGGACAGAAGGUCUACUGGGUU |  |  | 0.017 µM | 0.0389 µM
UUGGACGUCGUAGGAUAUGUAGGAUAUUCCUACAUGAGGAUCACCCAUGUUGACAUGGAAGAAGGACAGUAGGACGAUGUCCAU | 0.251 µM | 0.00802 µM |  | 
GCACGAGACUAAGGAUAUGGUGUACCUACAUGAAACAUGAGGAUCACCCAUGUAGUAAGUAUGAUUCAGAAGGUAGAGACGUGC | 0.0304 µM | 0.0183 µM |  | 
ACGCGUUGGGAGAAGGUACAUUAAAUUAGUUACACAUGAGGAUCACCCAUGUAAGGAUAUCCCAUCGUGUAAUAUUAUACAGCA |  |  | 0.00976 µM | 0.00962 µM
AUAAGCUCGUCAGGAUAUACGUCACUGCGUCAGCAGUGUGGUAAGAUCACAUGAGGAUCACCCAUGUAGAAGGGACGAGCUGAU |  |  | 0.0147 µM | 0.266 µM
AGUAUGAGAGGAUAUACGAAUAAACAUGGAAACAUGAUGGGACAUGAGGAUCACCCAUGUAGAAGGCUCGUACA |  |  | 0.118 µM | 0.358 µM
CAGGUAGCUACAGGAUAUACACGUCUGGAUAAACCAGACGAAUACCUUACAUGAGGAUCACCCAUGUAGAAGGGUAGCUGCCUG |  |  | 0.0169 µM | 0.0198 µM
